{
  "source": "ChEMBL document CHEMBL1159346",
  "about": "“Antineoplastic agents. 488. Isolation and structure of yukonin from a yukon territory fungus” (2003)",
  "assay_type_in_all_cases": "functional",
  "key": {"Candida albicans": {"system": "Candida albicans", "assay": "Antimicrobial activity against Candida albicans by broth microdilution method", "summary_of_the_method": "(§1)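 Yeast strains: Candida albicans ATCC 90028 and Cryptococcus neoformans ATCC 90112. Tested by broth microdilution following the NCCLS reference broth dilution method for yeasts. The MIC was read as the lowest compound concentration giving no visible growth (optically clear wells).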"}, "KM-20L2": {"system": "KM-20L2", "assay": "Cytotoxicity against human KM20L2 cells"}, "BXPC-3": {"system": "BXPC-3", "assay": "Cytotoxicity against human BxPC3 cells"}, "SF-268": {"system": "SF-268", "assay": "Cytotoxicity against human SF268 cells"}, "DU-145": {"system": "DU-145", "assay": "Cytotoxicity against human DU145 cells"}, "Cryptococcus neoformans": {"system": "Cryptococcus neoformans", "assay": "Antimicrobial activity against Cryptococcus neoformans by broth microdilution method", "summary_of_the_method": "as §1"}, "MCF7": {"system": "MCF7", "assay": "Cytotoxicity against human MCF7 cells"}, "NCI-H460": {"system": "NCI-H460", "assay": "Cytotoxicity against human NCI-H460 cells"}, "P388": {"system": "P388", "assay": "Cytotoxicity against mouse P388 cells"}},
  "data": [
    {"smiles": "C[C@@]12CCC[C@]3(C)C4=CC(=O)OCC4=C[C@@H](OC1=O)[C@@H]23", "values": [
      {"measurement": "MIC", "setting": "Candida albicans", "value": 64, "unit": "µg/mL"},
      {"measurement": "GI50", "setting": "KM-20L2", "value": 0.45, "unit": "µg/mL"},
      {"measurement": "GI50", "setting": "BXPC-3", "value": 1.8, "unit": "µg/mL"},
      {"measurement": "GI50", "setting": "SF-268", "value": 0.57, "unit": "µg/mL"},
      {"measurement": "GI50", "setting": "DU-145", "value": 0.34, "unit": "µg/mL"},
      {"measurement": "MIC", "setting": "Cryptococcus neoformans", "value": 16, "unit": "µg/mL"},
      {"measurement": "GI50", "setting": "MCF7", "value": 0.69, "unit": "µg/mL"},
      {"measurement": "GI50", "setting": "NCI-H460", "value": 0.48, "unit": "µg/mL"},
      {"measurement": "GI50", "setting": "P388", "value": 0.31, "unit": "µg/mL"}
    ]},
    {"smiles": "CO[C@H]1OC(=O)C=C2C1=C[C@H]1OC(=O)[C@@]3(C)CCC[C@@]2(C)[C@@H]13", "values": [
      {"measurement": "MIC", "setting": "Candida albicans", "value": 8, "unit": "µg/mL"},
      {"measurement": "GI50", "setting": "KM-20L2", "value": 0.21, "unit": "µg/mL"},
      {"measurement": "GI50", "setting": "BXPC-3", "value": 0.36, "unit": "µg/mL"},
      {"measurement": "GI50", "setting": "SF-268", "value": 0.24, "unit": "µg/mL"},
      {"measurement": "GI50", "setting": "DU-145", "value": 0.14, "unit": "µg/mL"},
      {"measurement": "MIC", "setting": "Cryptococcus neoformans", "value": 2, "unit": "µg/mL"},
      {"measurement": "GI50", "setting": "MCF7", "value": 0.33, "unit": "µg/mL"},
      {"measurement": "GI50", "setting": "NCI-H460", "value": 0.24, "unit": "µg/mL"},
      {"measurement": "GI50", "setting": "P388", "value": 4.1, "unit": "µg/mL"}
    ]},
    {"smiles": "C[C@@]12CCC[C@]3(C)C4=CC(=O)O[C@@H](O)C4=C[C@@H](OC1=O)[C@@H]23", "note": "[YUKONIN]", "values": [
      {"measurement": "MIC", "setting": "Candida albicans", "value": "> 64", "unit": "µg/mL"},
      {"measurement": "GI50", "setting": "KM-20L2", "value": 3.6, "unit": "µg/mL"},
      {"measurement": "GI50", "setting": "BXPC-3", "value": 5.6, "unit": "µg/mL"},
      {"measurement": "GI50", "setting": "SF-268", "value": 2.9, "unit": "µg/mL"},
      {"measurement": "GI50", "setting": "DU-145", "value": 2.9, "unit": "µg/mL"},
      {"measurement": "MIC", "setting": "Cryptococcus neoformans", "value": 64, "unit": "µg/mL"},
      {"measurement": "GI50", "setting": "MCF7", "value": 4, "unit": "µg/mL"},
      {"measurement": "GI50", "setting": "NCI-H460", "value": 4.1, "unit": "µg/mL"},
      {"measurement": "GI50", "setting": "P388", "value": "> 10", "unit": "µg/mL"}
    ]}
  ]
}
